# Calls of active or inactive are those of the source.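 Rule for the calls, unless noted: active = fluorescence slope after compound addition differing from the mean of all tested samples at 99.7% confidence, mostly higher but some lower; inactive = the rest.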
# Experiments:
# [1] = inhibitors of TNFa-induced NFkB p65 translocation, primary screen, imaging, HUVEC, MLSMR starter and 10KST1 sets (AID 438;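 active = inhibition above 20% together with a positive visual image hit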;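 note: compound added about 3h40 before a 20 min TNFalpha stimulation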;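 for inhibition: signal is the nuclear over cytoplasmic p65 intensity ratio per well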); conditions: HUVEC TNFa-induced p65 nuclear translocation; cell count: measured here: nuclei count (cytotoxicity indicator), at 2.08 µM; inhibition: at 2 µM, stronger effect = higher value, 0% TNFa-plus-vehicle, 100% no-TNFa wells
# [2] = inhibitors of mutant huntingtin aggregation, primary screen, imaging, exon1htt(103Q)mCFP cells, high-content imaging (AID 483;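 active = visual image review flags a hit and inhibition of aggregation exceeds 20%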;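 note: compound exposure lasted 3 days before fixation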;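 for nuclei count: percent of the per-plate median nuclei count of sample wells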); conditions: exon1htt(103Q)mCFP cell line, aggregate imaging, at 2 µM; inhibition of aggregation: stronger effect = higher value; nuclei count: measured here: cell count, toxicity
# [3] = inhibitors of E-selectin induction by TNFa, primary screen, imaging, HUVEC, immunofluorescence, MLSMR starter and 10KST1 sets (AID 487;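 active = visually confirmed hit in the image check and inhibition above 20%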;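 for inhibition: signal is fraction of cell area covered by stained E-selectin grains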;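 for nuclei count: 100% = median nuclei count of all wells on the same plate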); conditions: HUVEC TNFalpha-induced E-selectin immunofluorescence imaging, at 2 µM; inhibition: stronger effect = higher value; nuclei count: measured here: cell number, toxicity
# [4] = biological target: Voltage-gated potassium channel subunit beta-2 (Rattus norvegicus) (UniProt P62483); assay: KvBeta enzyme negative modulators, primary screen, biochemical, NADPH fluorescence (AID 622;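 active = fluorescence slope higher than the sample average by over 3 SD, cut at about -0.22 in these data, passing the limit was not always enough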;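 note: slope of raw intensity against log time taken from 70 to 1610 s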); conditions: recombinant KvBeta, 4-cyanobenzaldehyde reduction, at 10 µM, stronger effect = higher value
# Chain of Voltage-gated potassium channel subunit beta-2 (Rattus norvegicus) (P62483 whole entry, looked up): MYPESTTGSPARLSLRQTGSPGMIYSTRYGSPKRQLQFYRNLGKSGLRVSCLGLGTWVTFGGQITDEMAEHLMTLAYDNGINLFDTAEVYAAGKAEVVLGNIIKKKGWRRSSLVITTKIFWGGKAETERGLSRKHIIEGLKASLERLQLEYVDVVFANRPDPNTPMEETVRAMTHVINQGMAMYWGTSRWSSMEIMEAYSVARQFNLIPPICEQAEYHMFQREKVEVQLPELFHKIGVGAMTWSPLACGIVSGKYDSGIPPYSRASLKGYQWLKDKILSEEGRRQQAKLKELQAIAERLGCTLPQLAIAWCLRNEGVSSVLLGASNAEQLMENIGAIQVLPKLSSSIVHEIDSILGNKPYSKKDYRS
# [5] = biological target: Voltage-gated potassium channel subunit beta-2 (Rattus norvegicus) (UniProt P62483); assay: KvBeta positive modulators, primary screen, biochemical, NADPH fluorescence (AID 623;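 active = NADPH fluorescence slope more negative than the mean of all samples by about 3 SD, 99.7% confidence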;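 note: fluorescence intensity change per second fitted from 20 to 320 s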); conditions: Recombinant KvBeta, NADPH fluorescence decrease slope, 10 min; at 10 µM; stronger effect = lower value
# [6] = biological target: Muscarinic acetylcholine receptor M4 (Homo sapiens) (UniProt P08173); assay: compounds altering M4/GIRK thallium flux, either direction, primary screen, M4 allosteric agonist project, cell-based, HEK293 M4/GIRK, BTC-AM (AID 625); conditions: at 10 µM, actives lie on both sides;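 note: thallium influx through GIRK channels coupled to M4 in HEK293 cells with BTC-AM dye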
# Chain of Muscarinic acetylcholine receptor M4 (Homo sapiens) (P08173 whole entry, looked up): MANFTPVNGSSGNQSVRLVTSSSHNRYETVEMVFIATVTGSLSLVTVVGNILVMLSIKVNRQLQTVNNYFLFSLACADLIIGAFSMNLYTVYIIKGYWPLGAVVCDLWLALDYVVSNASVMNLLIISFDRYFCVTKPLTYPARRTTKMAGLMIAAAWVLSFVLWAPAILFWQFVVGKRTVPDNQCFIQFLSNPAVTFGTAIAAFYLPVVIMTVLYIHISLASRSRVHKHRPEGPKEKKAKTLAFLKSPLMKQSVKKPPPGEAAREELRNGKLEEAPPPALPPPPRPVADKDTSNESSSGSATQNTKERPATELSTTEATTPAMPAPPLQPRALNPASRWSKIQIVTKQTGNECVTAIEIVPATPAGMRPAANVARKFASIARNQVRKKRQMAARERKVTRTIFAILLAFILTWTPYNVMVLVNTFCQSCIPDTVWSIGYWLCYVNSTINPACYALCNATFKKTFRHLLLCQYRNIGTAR
# In short: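 Material: M4/GIRK1/GIRK2 stable HEK293 cell line. Medium: pH 7.3 thallium assay buffer. Dosing: single compound concentration, 10 µM final. Schedule: 1 h dye loading, 2 min kinetic read. Measured by: kinetic fluorescence with BTC-AM dye. Read-out: post-addition slope, 15–24 s, of baseline-normalized fluorescence. Benchmarks: carbachol and DMSO controls.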
# [7] = inhibitors of Sendai virus-induced IRF3 signaling, primary screen, TLR/RLR signaling modifier project, cell-based, Sendai virus stimulus, luciferase, 10K MLSCN set (AID 602276;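 active = inhibition at or above 50% at 10 µM; inactive = inhibition below 50%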;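 note: firefly luciferase from ISG56 promoter only with Renilla not read in this screen; 0% = Sendai virus plus DMSO and 100% = medium plus DMSO without virus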); conditions: HEK293 RL24 IRF3 luciferase reporter, at 10 µM, stronger effect = higher value
# [8] = inhibitors of poly I:C-induced TLR3 signaling, primary screen, cell-based, poly I:C stimulus, luciferase, 10K MLSCN set (AID 602277;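 active = inhibition of the reporter signal at or above 50%; inactive = inhibition below 50%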); conditions: HEK293-TLR3 RL24 IRF3 luciferase reporter, at 10 µM, stronger effect = higher value
SMILES,cell count [1],inhibition [1],inhibition of aggregation [2],nuclei count [2],inhibition [3],nuclei count [3],fluorescence slope [4],NADPH fluorescence slope [5],fluorescence slope [6],inhibition [7],inhibition [8]
O=C(Cc1ccc(S(=O)(=O)N2CCCC2)s1)Nc1nc2c(s1)CCCC2,577,22.2% (inactive),25.3% (inactive),94.3%,18.1% (inactive),71.4%,-0.574 (inactive),-5.6e-05 (inactive),0.00565 (inactive),-11% (inactive),-53.9% (inactive)
Cc1ccc(NC(=O)C2CCCNC2=O)nc1 (centres undefined),265,-2.2% (inactive),5.8% (inactive),86.6%,-48.5% (inactive),82.2%,-0.448 (inactive),-4.9e-05 (inactive),0.00534 (inactive),2.07% (inactive),-1.11% (inactive)
Cc1csc(SCC(=O)NC(=O)NCc2ccccc2)n1,624,-17.1% (inactive),-16.6% (inactive),114%,-30.3% (inactive),123%,-0.407 (inactive),9.9e-05 (inactive),0.0067 (inactive),15.1% (inactive),20% (inactive)
O=C(c1ccc(-c2cccc(C(F)(F)F)c2)o1)N1CCOCC1,482,4.3% (inactive),-17.9% (inactive),117%,10.8% (inactive),99.9%,-0.544 (inactive),-3.4e-05 (inactive),0.00523 (inactive),-39.9% (inactive),-93.2% (inactive)
CCOc1ccccc1NC(=O)CSc1c(C)n[nH]c1C,333,-2% (inactive),-21.4% (inactive),120%,-17.1% (inactive),113%,-0.548 (inactive),-1.7e-05 (inactive),0.00526 (inactive),1.91% (inactive),15.3% (inactive)
Cc1ccc(C)c(C(=O)NC2CC(C)(C)NC(C)(C)C2)c1,690,0.8% (inactive),14% (inactive),94%,-8.2% (inactive),96%,-0.578 (inactive),-5.3e-05 (inactive),0.00855 (inactive),-2.48% (inactive),9.21% (inactive)
COc1ccc(CN(C(=O)c2ccccc2OC)C2CCS(=O)(=O)C2)cc1 (centres undefined),452,2.2% (inactive),23% (inactive),75%,13.1% (inactive),109%,-0.58 (inactive),-7.5e-05 (inactive),0.00303 (inactive),14.2% (inactive),23.7% (inactive)
CC1C(c2ccccc2)N(C)CCC12NC(=O)NC2=O (centres undefined),315,-0.8% (inactive),-12.3% (inactive),108%,-43% (inactive),135%,-0.397 (inactive),6.4e-05 (inactive),0.00604 (inactive),-0.144% (inactive),3.49% (inactive)
O=C1CCCC2=C1C(c1ccsc1)CC(=O)N2c1ccccc1 (centres undefined),550,-11.1% (inactive),-6.3% (inactive),100%,-88.5% (inactive),95.1%,-0.422 (inactive),-0.000362 (inactive),0.00622 (inactive),15.9% (inactive),19.3% (inactive)
O=C(C1CC1)N(Cc1ccco1)c1nc(-c2ccccc2)cs1,336,6.6% (inactive),3.5% (inactive),104%,-72.7% (inactive),109%,-0.445 (inactive),-8.7e-05 (inactive),0.00828 (inactive),-13.9% (inactive),-15.4% (inactive)
CCOC(=O)Cc1nnc(NC(=O)CSc2nnc3c4ccccc4n(C(C)C)c3n2)s1,359,-7.7% (inactive),-10.9% (inactive),94.3%,-158% (inactive),90.2%,-0.554 (inactive),-3.3e-05 (inactive),0.00407 (inactive),18% (inactive),25.8% (inactive)
Nc1nonc1-c1noc(-c2ccccc2Br)n1,384,-1.6% (inactive),-6.3% (inactive),63%,-23.9% (inactive),112%,-0.252 (inactive),-2.2e-05 (inactive),0.00797 (inactive),5.89% (inactive),-26.2% (inactive)
CC(O)CN(Cc1cccc(Cl)c1)CC(C)O (centres undefined),473,0.5% (inactive),1.4% (inactive),100%,10.2% (inactive),95.1%,-0.431 (inactive),1.1e-05 (inactive),0.00551 (inactive),18.8% (inactive),19.5% (inactive)
COC(=O)c1ccc(CSc2nc3ccccc3c(=O)n2Cc2ccco2)o1,414,2.6% (inactive),-12.9% (inactive),111%,1.8% (inactive),114%,-0.563 (inactive),-1.4e-05 (inactive),0.00748 (inactive),6.37% (inactive),-5.19% (inactive)
O=C(NCc1ccc(F)cc1)c1cc(-c2ccco2)on1,330,-17.6% (inactive),18.1% (inactive),92%,29.3% (inactive),102%,-0.46 (inactive),-5.1e-05 (inactive),0.00521 (inactive),-17.1% (inactive),-42.6% (inactive)
COc1ccc(C2=NOC(C(=O)NCCCN3CCOCC3)C2)cc1 (centres undefined),315,3.5% (inactive),11.3% (inactive),86%,11.5% (inactive),84.7%,-0.554 (inactive),-0.000122 (inactive),0.00417 (inactive),11.7% (inactive),23.1% (inactive)
c1ccc(Cn2nnnc2C(c2ccccn2)N2CCOCC2)cc1 (centres undefined),485,2.1% (inactive),-13% (inactive),81.4%,-85.1% (inactive),116%,-0.577 (inactive),-4.9e-05 (inactive),0.00747 (inactive),-6.48% (inactive),2.75% (inactive)
CCCn1c(N2CCN(CC(=O)NCc3cccs3)CC2)nc2ccccc21,451,-6.7% (inactive),5.2% (inactive),110%,-81.5% (inactive),228%,-0.437 (inactive),-3.1e-05 (inactive),0.00415 (inactive),21.5% (inactive),28.5% (inactive)
O=C(Nc1cccc2c1CCCC2)C1CCN(c2nnnn2-c2ccccc2)CC1,653,1.7% (inactive),0.3% (inactive),109%,-20.6% (inactive),109%,-0.566 (inactive),2.3e-05 (inactive),0.00472 (inactive),10.2% (inactive),10.8% (inactive)

# From PubChem BioAssay
